# Hep lipid drop: hepatic lipid droplet formation modulation; AML12 mouse hepatocytes, oleate lipid droplets, BODIPY imaging; inhibition, % at 6.5 µM; 0.4% of 240,000 active; AID 1656;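 active = lipid droplet intensity inhibited by at least 50%, with more than 500 cells counted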
#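 Assay system: AML12 hepatocytes (mouse); Probe or stimulus: oleic acid at 100 µM to induce lipid droplet formation; Dosing: compound at 6.5 µM only; Schedule: compound with oleate, overnight; Detection: fluorescence imaging, 20x objective, two fields per well; Measure: % inhibition of lipid droplet signal.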
# Beta2AR agonist: activates human beta-2 adrenergic receptor causing internalization; P07550; Am2.2-beta2AR cells, FAP receptor internalization, flow cytometry; response, % (no concentration beside the values); 0.43% of 340,000 active; AID 504454;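 active = response above a set limit, near 3 SD of response in nonfluorescent compounds, cut at about 42% in these data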
# H9c2 TAG inh: reduces triacylglycerol accumulation in H9c2 cells | Nile Red lipid (TAG) fluorescence; cells loaded with 200 µM oleic acid | 0.66% of 230,000 active | inhibition, % at 12.5 µM | AID 651582;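 active = pattern-corrected inhibition of lipid staining of at least 50% with the nuclear-stain viability signal not falling by more than 50%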;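 note: 0% = DMSO wells and 100% = triacsin C control wells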
# GRK2 inh: blocks RNA aptamer binding to human GRK2 | bead flow cytometry, FAM-aptamer displacement from GRK2 | inhibition of aptamer binding, % at 10 µM | 0.59% of 330,000 active | AID 488847;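 active = inhibition of aptamer binding above 40%, roughly 3 SD of noise, on plates passing a quality check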;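 note: median bead fluorescence of bound FAM aptamer so fluorescent compounds give negative values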
# Target sequence (P25098 whole entry, looked up): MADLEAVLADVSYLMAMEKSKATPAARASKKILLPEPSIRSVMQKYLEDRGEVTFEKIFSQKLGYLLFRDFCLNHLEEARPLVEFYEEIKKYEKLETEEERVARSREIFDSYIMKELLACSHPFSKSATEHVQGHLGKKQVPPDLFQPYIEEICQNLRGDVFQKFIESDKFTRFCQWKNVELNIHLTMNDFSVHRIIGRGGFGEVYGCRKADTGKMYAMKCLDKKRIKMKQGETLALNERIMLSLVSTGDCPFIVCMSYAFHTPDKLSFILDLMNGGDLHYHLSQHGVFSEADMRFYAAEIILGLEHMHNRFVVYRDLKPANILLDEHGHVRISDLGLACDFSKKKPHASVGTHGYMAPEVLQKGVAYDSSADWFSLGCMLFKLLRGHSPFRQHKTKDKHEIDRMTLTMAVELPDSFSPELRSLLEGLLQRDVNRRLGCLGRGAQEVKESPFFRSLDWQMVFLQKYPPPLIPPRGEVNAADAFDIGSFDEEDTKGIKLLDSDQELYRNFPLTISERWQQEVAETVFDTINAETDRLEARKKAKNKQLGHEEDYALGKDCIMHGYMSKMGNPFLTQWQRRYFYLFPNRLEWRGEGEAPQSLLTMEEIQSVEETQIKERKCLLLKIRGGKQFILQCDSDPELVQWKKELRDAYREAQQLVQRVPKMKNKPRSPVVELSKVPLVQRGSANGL
# NTR1 ag: NTR1 (human) agonism; NTR1-U2OS beta-arrestin-GFP spot imaging, agonist mode; activation, % at 20 µM; 0.17% of 330,000 active;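 active = activation at or above 40% of the spot to cytoplasm intensity ratio, with at least 20 cells analyzed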;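 note: 0% = DMSO without peptide and 100% = 100 nM NTR1 peptide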
# Arr AP2 block: blocks beta-arrestin peptide binding to AP2 adaptin; 0.31% of 340,000 active; inhibition, % at 10 µM; FITC-arrestin peptide / GST-AP2 beads, flow cytometry; AP2 beta2 appendage carries R879A mutation;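 active = inhibition above a set limit, near 3 SD of compounds lacking own fluorescence, cut at about 54% in these data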;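 note: plate controls were DMSO wells for no effect and 5 µM unlabelled arrestin peptide for full effect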
#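 Measured by: flow cytometry, FL1 (488/535 nm); Material: AP2 appendage R879A on GSH beads; Evaluation: percent response; Timing: pre-incubation 12 min, peptide binding 1 h, room temperature; Also added: 50 nM FITC-arrestin peptide; Medium: PBS with 0.05% Tween 20 and 0.1% BSA.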
# GRK2 inh confirm: human GRK2 inhibition confirmation, cherry pick 1; 4% of 2,000 active; bead-bound GRK2, FAM-aptamer displacement, flow cytometry; shares compounds with GRK2 inh; aptamer displacement, % at 10 µM;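 active = aptamer displacement above 40%, near three times the noise of non-fluorescent compounds, on plates passing quality checks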;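 note: negative values mostly reflect intrinsic compound fluorescence rather than true enhancement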
# Aptamer quench SP: counter-screen for GRK2 aptamer inhibitors: fluorescent aptamer quenchers. AID 504580. fluorescence response (% of DMSO), % at 10 µM. Carboxyfluorescein RNA aptamer on beads, flow cytometry quenching; stronger effect = lower value. 2,000 tested, under 10 active. shares compounds with GRK2 inh;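 active = compounds that quench the bead-bound fluorescent RNA probe, cutting fluorescence to under half of the solvent control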;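 note: counterscreen run without GRK2 so only probe quenching by compound is measured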
# GRK2 confirm 2: human GRK2 inhibition confirmation, cherry pick 2. bead-bound GRK2, FAM-aptamer displacement, flow cytometry. 360 tested, under 10 active. shares compounds with GRK2 inh. inhibition of aptamer binding, % at 10 µM;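 active = inhibition of aptamer binding above 40%, about triple the noise seen with nonglowing compounds, on plates passing quality control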;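 note: negative values mostly come from compounds that fluoresce themselves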
# FAM quench CP2: quenches fluorescent RNA aptamer, GRK2 hit artifact | shares compounds with GRK2 inh | carboxyfluorescein RNA aptamer beads, flow cytometry quenching; stronger effect = lower value | fluorescence response vs DMSO, % at 10 µM | 360 tested, under 10 active;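 active = response vs DMSO under 50%, meaning signal dropped by over half, treated as fluorescence quencher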;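 note: labelled aptamer on streptavidin beads without GRK2 as a quench counter-screen; 100% = bead fluorescence of DMSO wells and lower means quenching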
# Active calls of the source: *; ? = inconclusive; nt = no result shown; ! = not active in a repeat. The list is not random: actives were taken first. Their share in the collection is about 2%.
SMILES,Hep lipid drop,Beta2AR agonist,H9c2 TAG inh,GRK2 inh,NTR1 ag,Arr AP2 block,GRK2 inh confirm,Aptamer quench SP,others
O=[N+]([O-])c1cccnc1N1CCN(c2ccccc2F)CC1,-0.8,1.2,-4.8,46.0*,1.4,46.1,-3.4,99.7,
O=C(NCCS(=O)(=O)N1CCN(Cc2ccccc2)CC1)c1ccccc1,nt,7.2,-18.6,0.0,-0.5,-3.1,nt,nt,
COc1cc(Cl)c([C@@H]2C[C@H]3CN(c4ccccc4)C(=O)[C@]34CCCN24)cc1OC,-7.3,2.6,-6.0,70.0*,1.6,16.2,0.0,97.0,
CCN(CC)CCOC(=O)C1(c2ccccc2)CCCC1,-3.5,-3.0,nt,69.0*,2.4,-4.2,-0.2,98.9,
CC(OC(=O)/C=C/c1ccccc1Cl)C(=O)NC1CCCCC1C (configuration not stated),nt,-2.6,-4.0,0.0,1.1,-3.3,nt,nt,
COc1ccc(N2C(=O)NC(NC(=O)C(C)(C)C)(C(F)(F)F)C2=O)cc1 (configuration not stated),3.9,-4.0,nt,0.0,-0.6,39.9,nt,nt,
O=C(Nc1cc(C(=O)N2CCOCC2)cc(C(=O)N2CCOCC2)c1)c1cc(F)c(F)cc1Cl,-0.2,-4.9,nt,27.0,-1.3,0.1,-2.2,102.9,
O=C(NC1CCCCC1)C(c1ccc2ncccc2c1)N(Cc1ccc(F)cc1)C(=O)c1ccc2c(c1)OCCO2 (configuration not stated),nt,-11.3,nt,48.0*,3.7,-9.0,1.6,99.9,
CCOCc1cnc(C)nc1NCC(=O)c1c(C)[nH]c2ccccc12,nt,2.9,1.5,56.0*,8.4,-12.8,-0.9,100.1,
O=C(O)c1cc(-c2ccco2)nc2ccc(Br)cc12,-7.8,2.9,3.3,55.0*!,-0.3,-0.2,8.4,94.3,
C=CCC(CC(O)COCCC)C(=O)NNC(=S)Nc1ccccc1 (configuration not stated),0.8,6.2,-38.7,46.0*,0.9,19.1,-4.7,91.7,
CC(=O)Nc1ccc2nc(NC(=O)c3cccs3)sc2c1,16.8,-1.1,2.5,6.0,2.8,3.2,nt,nt,
Cn1c2ccccc2c2cc(C(=O)OCC(=O)N3CC(=O)Nc4ccccc43)sc21,nt,6.0,0.0,40.0,6.0,-2.3,3.6,105.0,
COc1cc(NC(=O)COc2ccccc2C)ccc1NC(=O)c1ccco1,-1.8,-0.4,7.2,51.0*,1.8,-11.3,nt,nt,GRK2 confirm 2=-3.7;FAM quench CP2=101.0
CCc1nnc(NC(=O)c2cccc(S(=O)(=O)N3CCCC3)c2)s1,-2.2,1.7,nt,0.0,-0.9,18.1,nt,nt,
CC(=O)Nc1cccc(-c2cc(N3CCN(CCO)CC3)n3nccc3n2)c1,nt,nt,5.0,nt,nt,nt,nt,nt,
CCCN1CCCc2ccccc21,6.3,0.9,nt,18.0,0.1,0.7,nt,nt,
O=C(N/N=C/c1ccc(Br)s1)c1ccccc1[N+](=O)[O-],nt,7.9,-33.3,0.0,1.1,-1.2,nt,nt,
COc1ccc(OCC(=O)N2CCN(c3nnc(-c4ccc(C)cc4)c4ccccc34)CC2)cc1,24.1,-1.1,-3.3,54.0*,4.7,2.3,0.7,91.2,
Cc1cc(C)c2c(c1)C1(OCCO1)C(=O)N2,nt,-7.4,nt,18.0,1.1,-2.0,1.1,103.4,
COc1ccc(OC)c(C2=NO[C@@H]3C(=O)N(c4cc(Cl)ccc4OC)C(=O)[C@H]23)c1,-3.6,2.0,-0.5,2.0,1.6,24.7,nt,nt,GRK2 confirm 2=4.6;FAM quench CP2=?
O=C(Cn1cc([N+](=O)[O-])cn1)Nc1ccccn1,nt,1.8,nt,60.0*,-0.2,0.5,-1.3,96.4,
O=C(O)c1ccc2c(c1)C(=O)/C(=C\c1ccco1)C2=O,6.9,-1.9,-14.4,58.0*,0.1,11.3,-3.9,93.7,
N#C/C(=C\Nc1ccccc1SC(F)(F)F)c1nc(-c2ccccc2)cs1,-0.6,-4.8,28.9,48.0*,14.0,0.2,0.0,95.2,
CCn1cc([N+](=O)[O-])c(=O)c2cc(F)c(N3CCOCC3)cc21,-11.8,8.8,nt,64.0*,-0.7,-8.6,0.5,98.2,
SMILES,Hep lipid drop,Beta2AR agonist,H9c2 TAG inh,GRK2 inh,NTR1 ag,Arr AP2 block,GRK2 inh confirm,Aptamer quench SP,others
C=CCNC(=O)c1ccc(C(=O)c2ccccc2)cc1,nt,-5.4,nt,67.0*,-2.2,0.0,-8.3,99.3,
CCN1C(=O)CC(c2ccccc2)N(C2CCCC2)c2nc(Nc3ccc(C(=O)NC4CCN(C)CC4)cc3OC)ncc21 (configuration not stated),nt,19.1,36.5,0.0,36.4,6.7,nt,nt,
CC(Oc1ccc2c3c(c(=O)oc2c1)CCCC3)C(=O)NCC(O)c1ccccc1 (configuration not stated),1.5,-8.7,nt,1.0,0.5,-16.5,nt,nt,
Cc1ccc(C)c(C(O)c2ncc(-c3ccc(C(F)(F)F)cc3)[nH]2)c1 (configuration not stated),nt,nt,-6.2,nt,nt,nt,nt,nt,
CCCCOCCCNc1ncnc2c1[nH]c1ccccc12,-74.3,-1.5,nt,53.0*,4.4,-1.6,-8.2,99.0,
CCOc1ccc(Oc2ccc(C(F)(F)F)cc2NC(=O)C2=COCCO2)cc1,nt,19.4,-22.3,0.0,6.8,3.0,nt,nt,
O=C(NC1CCCc2ccccc21)C1CCN(c2nnc(-n3cccc3)s2)CC1 (configuration not stated),-0.8,-15.1,17.9,0.0,3.2,-0.1,-3.3,97.6,
CC(C)(C)c1ccc(C2C3=C(CCCC3=O)NC3=C2C(=O)c2ccccc23)cc1 (configuration not stated),nt,8.0,nt,51.0*,7.0,14.5,0.8,99.4,
CCCCN(C(=O)CSc1nnc(-c2ccc(OC)cc2)n1CC)c1c(N)n(Cc2ccccc2)c(=O)[nH]c1=O,-8.1,3.2,7.9,88.0*,-0.3,17.1,-0.9,99.8,
O=C(NC1(Cc2ccccc2)CCN(Cc2ccc(-c3ccccc3)cc2)C1=O)c1ccccc1 (configuration not stated),nt,13.3,-5.0,2.0,24.3,8.5,nt,nt,
COc1ccc(S(=O)(=O)CCC(=O)N(C)c2ccc(OC)cc2OC)cc1,-26.1,5.0,nt,2.0,0.3,4.3,nt,nt,GRK2 confirm 2=17.0;FAM quench CP2=101.0
CCCCn1c(CNC(=O)C(C)(C)C)nc2ccccc21,-5.0,-4.9,4.5,83.0*,-1.0,-2.3,-0.9,100.4,
O=C(O)c1ccc(N2C(=O)c3cccc4c(C(=O)O)ccc(c34)C2=O)cc1,3.1,-1.9,nt,70.0*,nt,-11.4,29.9,107.2,
CC(=O)Nc1cccc(-c2ccnc3c2CC(C)(C(=O)Nc2ccc(Cl)cc2)O3)c1 (configuration not stated),nt,nt,68.2,nt,nt,nt,nt,nt,
Cc1cc(C)cc(OCC(=O)OCC(=O)c2cc(C)n(C3CC3)c2C)c1,-0.7,-0.8,-23.1,39.0,1.3,13.0,7.0,101.1,
